Experimental data collected from several papers.
Each line is one published result; the experiments were not run side by side.

| SMILES | assay | test system | conditions | quantity | value |
| --- | --- | --- | --- | --- | --- |
| C[C@H]1O[C@@H](O[C@H]2[C@@H](O)C[C@H](O[C@H]3[C@@H](O)C[C@H](O[C@H]4CC[C@@]5(C)[C@H](CC[C@@H]6[C@@H]5C[C@@H](O)[C@]5(C)[C@@H](C7=CC(=O)OC7)CC[C@]65O)C4)O[C@@H]3C)O[C@@H]2C)C[C@H](O)[C@@H]1O |  | Caco-2 | 10 µM, 2 h, pH 7.4 | efflux ratio | 8.9 |
| O=c1c2cc(Cl)c(CO)cc2[nH]c(=S)n1Cc1cncnc1 |  | Caco-2 | 10 µM, 90 min, pH 7.4 | efflux ratio | ~2 |
| CC(C)CC(=O)OC[C@H]1O[C@@](C#N)(c2ccc3c(N)ncnn23)[C@H](O)[C@@H]1O | general toxicity | beagle dog | oral, multiple doses | NOAEL | 100 mg/kg/day |
| O=c1c2cc(Cl)c(CO)cc2[nH]c(=S)n1Cc1cccnc1 |  | Caco-2 | 10 µM, 90 min, pH 7.4 | efflux ratio | ~2 |
| N=C(N)NCCC[C@H](NC(=O)[C@H](Cc1ccccc1)NC(=O)[C@H](CCC(N)=O)NC(=O)OCc1ccccc1)C(=O)c1nccs1 |  | female C57BL/6 mouse, plasma | intravenous, 5 mg/kg | Tmax | 5 min |
| COc1cc(C(=O)c2nc(-c3cccc4[nH]ccc34)c[nH]2)cc(OC)c1OC |  | male CD-1 mouse, plasma | intraperitoneal, 15 mg/kg | Tmax | 8.4 min |
| Cc1[nH]c(C)c(S(=O)(=O)Nc2ccc(S(F)(F)(F)(F)F)cc2)c1C(=O)N1CCC(F)(F)C1 |  | mouse, brain | intraperitoneal, 40 mg/kg | Tmax | 120 min |
| CCOC(=O)c1c(NC(=O)CNC(C)C)sc2c1CCCCC2 |  | male mouse, brain | intraperitoneal, 100 mg/kg, single dose | Tmax | 30 min |
| CC(C)NCC(O)COc1cccc2ccccc12 (stereo not shown) |  | Caco-2 | 10 µM, 2 h, pH 7.4 | efflux ratio | 0.7 |
| CC(=O)c1c(C)c2cnc(Nc3ccc(C4CCN(CCS(C)(=O)=O)CC4)cn3)nc2n(C2CCCC2)c1=O |  | Caco-2 | 10 µM | efflux ratio | 0.96 |
